The values below come from PMC4958041 (Journal of enzyme inhibition and medicinal chemistry, 2016).

Where two headings read alike, the source gives them in different places.

The target in assay [1] is T1, human TMEM16A (Homo sapiens, UniProt Q5XXA6, DEL476-501).
T1 sequence (Q5XXA6 with tags, fused parts or gaps isoform Q5XXA6-5 DEL539-564): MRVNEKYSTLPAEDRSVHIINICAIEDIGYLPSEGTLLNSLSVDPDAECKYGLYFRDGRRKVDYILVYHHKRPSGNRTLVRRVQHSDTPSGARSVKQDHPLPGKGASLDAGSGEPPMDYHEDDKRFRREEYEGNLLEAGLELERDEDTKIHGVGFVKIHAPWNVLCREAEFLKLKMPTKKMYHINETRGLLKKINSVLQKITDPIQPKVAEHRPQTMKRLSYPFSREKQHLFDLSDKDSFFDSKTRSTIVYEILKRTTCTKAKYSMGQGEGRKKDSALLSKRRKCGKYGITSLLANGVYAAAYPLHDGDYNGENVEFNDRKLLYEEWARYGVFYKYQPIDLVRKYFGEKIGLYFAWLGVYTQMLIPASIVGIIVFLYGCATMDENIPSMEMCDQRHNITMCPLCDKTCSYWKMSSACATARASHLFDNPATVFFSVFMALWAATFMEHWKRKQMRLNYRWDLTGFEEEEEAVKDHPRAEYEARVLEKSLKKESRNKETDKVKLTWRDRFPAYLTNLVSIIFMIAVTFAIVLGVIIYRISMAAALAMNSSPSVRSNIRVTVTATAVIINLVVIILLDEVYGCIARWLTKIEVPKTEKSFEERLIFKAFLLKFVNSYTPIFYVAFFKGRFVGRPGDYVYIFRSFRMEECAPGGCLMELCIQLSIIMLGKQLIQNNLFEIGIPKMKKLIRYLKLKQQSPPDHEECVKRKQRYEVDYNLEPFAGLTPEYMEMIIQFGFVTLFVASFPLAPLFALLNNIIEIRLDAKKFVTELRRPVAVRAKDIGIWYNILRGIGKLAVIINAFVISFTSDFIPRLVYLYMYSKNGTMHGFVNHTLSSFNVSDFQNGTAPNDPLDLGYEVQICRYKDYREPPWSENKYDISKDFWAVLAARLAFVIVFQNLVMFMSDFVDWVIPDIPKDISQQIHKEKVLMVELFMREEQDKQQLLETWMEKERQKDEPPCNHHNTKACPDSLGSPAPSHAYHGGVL
Description: TMEM16A functional assay. Format: cell-based. The note with it: for TMEM16A inhibition activity on initial testing: tested at 10 µM, fluorescence plate reader assay. The gist of the method: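 FRT cells stably co-expressing human TMEM16A (abc isoform) and YFP-H148Q/I152L/F46L, assayed 24 h after plating. Wells washed twice with PBS; test compound added in DMSO for 10 min. Fluorescence read every 400 ms: 2 s baseline, 140 mM iodide added at 2 s, then 70 mM iodide containing 300 µM ATP at 6.4 s. Initial iodide influx rate fitted by non-linear regression. Screen at 10 µM; IC50 from concentration-inhibition data.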

Assay [2] concerns the target T1, human TMEM16A. Nature of the assay: Short-circuit current assay in FRT-TMEM16A cells. Format: cell-based. The gist of the method: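 FRT cells stably expressing human TMEM16A, grown on Snapwell inserts and mounted in Ussing chambers. Basolateral membrane permeabilized with amphotericin B (250 µg/ml, 30 min). Chloride gradient: HCO3-buffered basolateral solution; apical 120 mM NaCl replaced by Na gluconate. 37 °C, 95% O2/5% CO2, 10-min stabilization. Test compound added apically 5 min before activation by 100 µM ATP. IC50 from short-circuit current concentration-dependence.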

Assay [3] has as its target T1, human TMEM16A. The note with it: read-out: IC50, short-circuit current assay of TMEM16A function; as reported previously; cited from earlier work.

The IC50 is the concentration at which inhibition is half-maximal. For the compound `Cc1c(O)nc(SCC(=O)Nc2nc(-c3ccccc3)cs2)nc1C(F)(F)F` [Compound 9ao, 2-(4-Hydroxy-5-methyl-6-trifluoromethyl-pyrimidin-2-ylsulfanyl)-N-(4-phenyl-thiazol-2-yl)-acetamide], at human TMEM16A [1], the IC50 came out at 6.2 µM and the “TMEM16A inhibition activity on initial testing” value (from here on “TMEM16A inhibition activity”) is “measurable activity”.
As to `CCc1c(C)nc(SCC(=O)Nc2nc(-c3cccs3)cs2)nc1O` [Compound 9bo, 2-(5-Ethyl-4-hydroxy-6-methyl-pyrimidin-2-ylsulfanyl)-N-(4-thiophen-2-yl-thiazol-2-yl)-acetamide], on human TMEM16A [2], the IC50 was about 1000 nM. At human TMEM16A [1], half-maximal inhibition (IC50) required 3.5 µM and the “TMEM16A inhibition activity” value is on record as “measurable activity”.
In the case of `Cc1nc(SCC(=O)Nc2nc(-c3cccs3)cs2)nc(O)c1C` [Compound 9bs, 2-(4-Hydroxy-5,6-dimethyl-pyrimidin-2-ylsulfanyl)-N-(4-thiophen-2-yl-thiazol-2-yl)-acetamide], the IC50 against human TMEM16A [2] was about 3000 nM. At human TMEM16A [1], the IC50 is 2.9 µM and the “TMEM16A inhibition activity” value was “measurable activity”.
Take `CCc1c(C)nc(SCC(=O)Nc2nc(-c3ccc(OC)cc3)cs2)[nH]c1=O` [Compound T16Ainh-A01]: the IC50 at human TMEM16A [3] was about 1000 nM.
